For one series, the system named is HeLa. The series can be described thus: Cytotoxicity against human HeLa cells at 25 to 100 uM after 24 hrs by MTT assay. The format is functional, cell-based. In short, it runs like this:
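HeLa cells seeded at 7000 cells/well and grown 24 h, then given peptide in medium (solutions centrifuged first, as not fully soluble) at 25, 50 and 100 µM for 24 h at 37 °C. MTT added at 22 h (0.5 mg/mL final) for 2 h. Formazan dissolved in 2-propanol, A570 read after 45 min. Viability is % of untreated cells; mean ± SD.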
On the technique in general: Tetrazolium dyes change colour on reduction, which living cells bring about.

The nature of series [1]: Membrane permeability assessed as passive transport after 4 hrs by PAMPA. On the technique in general: PAMPA measures passive passage across an artificial lipid membrane.
Series [2] can be described thus: Membrane permeability by PAMPA.
Series [3] in a line: Stability in human serum after 12 hrs.
The nature of series [4]: Membrane permeability by PAMPA in presence of 20% 1-propanol. The format is ADME. As to conditions: read-out: permeability. The gist of the method:
(§1)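 PAMPA-BBB model, 200 µM compound in pION buffer pH 7.4 with 20% 1-propanol in the donor well. Filter coated with phospholipid mix (20 mg/mL in dodecane); acceptor holds buffer plus 1-propanol. Incubated 4 h at room temperature, saturated humidity, orbital shaking 100 rpm. Donor and acceptor quantified by RP-HPLC. % transport at 4 h and Pe (eq 1) calculated; mean ± SD.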

A short description of series [5]: Membrane permeability assessed as passive transport after 4 hrs by PAMPA in presence of 20% 1-propanol. The format is ADME. The gist of the method: as §1

SMILES strings stand for the structures. Where a SMILES comes first, the peptide text is derived from it. [ ]: non-standard residue; d: D form. Tpi = O=C(O)[C@@H]1Cc2c([nH]c3ccccc23)CN1; NMeW = CN[C@@H](Cc1c[nH]c2ccccc12)C(=O)O; 2Nal = N[C@@H](Cc1ccc2ccccc2c1)C(=O)O; Dopa = N[C@@H](Cc1ccc(O)c(O)c1)C(=O)O; NMehPhe = CN[C@@H](CCc1ccccc1)C(=O)O; NMeF = CN[C@@H](Cc1ccccc1)C(=O)O; NMePhg = CN[C@H](C(=O)O)c1ccccc1; 3Pal = N[C@@H](Cc1cccnc1)C(=O)O; Tic = O=C(O)[C@@H]1Cc2ccccc2CN1; Phg = N[C@H](C(=O)O)c1ccccc1

Experimental findings from ChEMBL document CHEMBL1156575, “Toward an optimal blood-brain barrier shuttle by synthesis and evaluation of peptide libraries” (J Med Chem, 2008) are described below.

Turning to `CC(=O)N[C@@H](Cc1ccc2ccccc2c1)C(=O)N(C)[C@@H](Cc1ccccc1)C(=O)N(C)[C@@H](Cc1ccccc1)C(=O)N(C)[C@@H](Cc1ccccc1)C(N)=O` (Ac-[2Nal][NMeF][NMeF][NMeF]-NH2), in the series on HeLa, the Activity result is “Not toxic”.
Consider `CC(=O)N[C@@H](Cc1c[nH]c2ccccc12)C(=O)N(C)[C@@H](Cc1ccccc1)C(=O)N(C)[C@@H](Cc1ccccc1)C(=O)N(C)[C@@H](Cc1ccccc1)C(N)=O` (Ac-W[NMeF][NMeF][NMeF]-NH2), for which, in series [1], the permeability is 3.9%. Moreover, the Papp in series [2] (permeability) turned out to be 1.8 ×10⁻⁶ cm/s.
Regarding `CC(=O)N(C)[C@@H](Cc1c[nH]c2ccccc12)C(=O)N(C)[C@@H](Cc1ccccc1)C(=O)N(C)[C@@H](Cc1ccccc1)C(=O)N(C)[C@@H](Cc1ccccc1)C(N)=O` (Ac-[NMeW][NMeF][NMeF][NMeF]-NH2), the permeability in series [1] is on record as 2.9%. For the same molecule, the Papp in series [2] (permeability) turned out to be 1.4 ×10⁻⁶ cm/s.
Turning to `CC(=O)N[C@H](C(=O)N(C)[C@@H](Cc1ccccc1)C(=O)N(C)[C@@H](Cc1ccccc1)C(=O)N(C)[C@@H](Cc1ccccc1)C(N)=O)c1ccccc1` (Ac-[Phg][NMeF][NMeF][NMeF]-NH2), in series [1], the permeability was 0%.
For the molecule `CC(=O)N(C)[C@@H](Cc1ccccc1)C(=O)N(C)[C@@H](Cc1ccccc1)C(=O)N(C)[C@@H](Cc1ccccc1)C(=O)N(C)[C@@H](Cc1ccccc1)C(=O)O` (Ac-[NMeF][NMeF][NMeF][NMeF]-OH), the permeability in series [1] came out at 1.9%. For the same molecule, in series [2] (permeability), the Papp turned out to be 0.9 ×10⁻⁶ cm/s.
As for `CC(=O)N(C)[C@@H](Cc1ccccc1)C(=O)N(C)[C@@H](Cc1ccccc1)C(=O)N(C)[C@@H](Cc1ccccc1)C(=O)N(C)[C@@H](Cc1ccccc1)C(N)=O` (stereo in doubt; form 2), the Activity result in the series with HeLa is “Not toxic”. In series [3], this molecule showed an amount remaining at 12 h of 91%.
Turning to `CC(=O)N(C)[C@@H](CCc1ccccc1)C(=O)N(C)[C@@H](Cc1ccccc1)C(=O)N(C)[C@@H](Cc1ccccc1)C(=O)N(C)[C@@H](Cc1ccccc1)C(N)=O` (Ac-[NMehPhe][NMeF][NMeF][NMeF]-NH2), the permeability in series [1] is recorded as 3.7%. In addition, the Papp in series [2] (permeability) came out at 1.8 ×10⁻⁶ cm/s.
For `CC(=O)N[C@@H](Cc1cccnc1)C(=O)N(C)[C@@H](Cc1ccccc1)C(=O)N(C)[C@@H](Cc1ccccc1)C(=O)N(C)[C@@H](Cc1ccccc1)C(N)=O` (Ac-[3Pal][NMeF][NMeF][NMeF]-NH2), in that order: 2.5% and 1.2 ×10⁻⁶ cm/s.
For `CC(=O)N1Cc2[nH]c3ccccc3c2C[C@H]1C(=O)N(C)[C@@H](Cc1ccccc1)C(=O)N(C)[C@@H](Cc1ccccc1)C(=O)N(C)[C@@H](Cc1ccccc1)C(N)=O` (Ac-[Tpi][NMeF][NMeF][NMeF]-NH2), in that order: 3.2% and 1.5 ×10⁻⁶ cm/s.
Turning to `CN(C(=O)[C@H](Cc1ccc2ccccc2c1)NC(=O)[C@@H](N)Cc1ccc(O)c(O)c1)[C@@H](Cc1ccccc1)C(=O)N(C)[C@@H](Cc1ccccc1)C(=O)N(C)[C@@H](Cc1ccccc1)C(N)=O` (H-[Dopa][2Nal][NMeF][NMeF][NMeF]-NH2), the permeability in series [1] came out at 0.7%. Also, in series [2], the Papp was determined as 0.3 ×10⁻⁶ cm/s.
`CC(C)NCC(O)COc1cccc2ccccc12` (centres undefined) [PROPRANOLOL]: the Papp in series [4] worked out at 8.4 ×10⁻⁶ cm/s; in series [2] (permeability), 6.9 ×10⁻⁶ cm/s. The values for the permeability in series [5] and in series [1] were 14.9% and 13.5%, respectively.
For `CN(C(=O)[C@@H]1Cc2ccccc2CN1)[C@@H](Cc1ccccc1)C(=O)N(C)[C@@H](Cc1ccccc1)C(=O)N(C)[C@@H](Cc1ccccc1)C(N)=O` (H-[Tic][NMeF][NMeF][NMeF]-NH2), in series [1], the permeability came out at 4.6%. This molecule yielded a Papp in series [2] (permeability) of 2.2 ×10⁻⁶ cm/s.
Turning to `CN(C(=O)[C@@H](N)Cc1ccc(O)c(O)c1)[C@@H](Cc1ccccc1)C(=O)N(C)[C@@H](Cc1ccccc1)C(=O)N(C)[C@@H](Cc1ccccc1)C(=O)N(C)[C@@H](Cc1ccccc1)C(N)=O` (H-[Dopa][NMeF][NMeF][NMeF][NMeF]-NH2), the permeability in series [1] is 2.4%. This molecule returned a Papp in series [2] of 1.1 ×10⁻⁶ cm/s.
In the case of `Cn1c(=O)c2c(ncn2C)n(C)c1=O` [CAFFEINE], the Papp in series [4] and in series [2] (permeability) was 1.8 ×10⁻⁶ cm/s in each case. The permeability in series [5] and in series [1] was 3.6% each time.
Turning to `NC(=O)N1c2ccccc2C=Cc2ccccc21` [CARBAMAZEPINE], the results for the Papp in series [4] and in series [2] (permeability) were 12.8 ×10⁻⁶ cm/s and 8 ×10⁻⁶ cm/s, respectively. Also, the permeability in series [5] came out at 20.6%; in series [1], 16.8%.
For `CN(C(=O)[C@@H]1Cc2c([nH]c3ccccc23)CN1)[C@@H](Cc1ccccc1)C(=O)N(C)[C@@H](Cc1ccccc1)C(=O)N(C)[C@@H](Cc1ccccc1)C(N)=O` (H-[Tpi][NMeF][NMeF][NMeF]-NH2), the permeability in series [1] worked out at 1.3%. The Papp in series [2] (permeability) was found to be 0.6 ×10⁻⁶ cm/s.
For `CC(=O)N1Cc2ccccc2C[C@H]1C(=O)N(C)[C@@H](Cc1ccccc1)C(=O)N(C)[C@@H](Cc1ccccc1)C(=O)N(C)[C@@H](Cc1ccccc1)C(N)=O` (Ac-[Tic][NMeF][NMeF][NMeF]-NH2), in that order: 4.3% and 2 ×10⁻⁶ cm/s.
In the case of `CC(=O)N(C)[C@H](C(=O)N(C)[C@@H](Cc1ccccc1)C(=O)N(C)[C@@H](Cc1ccccc1)C(=O)N(C)[C@@H](Cc1ccccc1)C(N)=O)c1ccccc1` (Ac-[NMePhg][NMeF][NMeF][NMeF]-NH2), in series [1], the permeability is on record as 1.5%. Also, the Papp in series [2] (permeability) was determined as 0.7 ×10⁻⁶ cm/s.
Take `N[C@@H](Cc1ccc(O)c(O)c1)C(=O)O` [LEVODOPA]: the permeability in series [5] and in series [1] was 0% each time.
For `NCCc1ccc(O)c(O)c1` [DOPAMINE], the permeability in series [5] and in series [1] was 0% in each case.

A word on the share remaining: it is the share of the starting amount still present when the sample was taken.
